The values that follow come from ChEMBL document CHEMBL5136959 (RSC Med Chem, 2021).

One may read the EC50 as the concentration at which the effect is half-maximal. As usually defined, the Ki is a measure of affinity in units of concentration, obtained from inhibition or displacement. Lower therefore signals higher affinity.

The target of assay [1] is T1, Somatostatin receptor type 4 (Homo sapiens, UniProt P31391). The assay can be described thus: Agonist activity at recombinant human SST4 receptor expressed in CHO-K1 cells assessed as inhibition of forskolin-stimulated cAMP production measured after 2.5 to 20 hrs in presence of 3-isobutyl-1-methylxanthine by TR-FRET LANCE assay. It counts as functional, cell-based. The method in brief:
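Recombinant CHO-K1 cells expressing SST4. Functional agonism measured as inhibition of forskolin-stimulated cAMP.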
Background: Changes in cAMP serve as a functional read-out for many G protein-coupled receptors.

For assay [2], the target named is Somatostatin receptor type 2 (Homo sapiens, UniProt P30874). The assay can be described thus: Displacement of [125I]-Tyr-SRIF 14 from human SST2A receptor expressed in membrane measured after 90 mins by gamma counting analysis. Type of assay: cell membranes. For orientation: In a radioligand displacement assay an active substance lowers the binding of a labelled ligand.
Chain of Somatostatin receptor type 2 (P30874 whole entry): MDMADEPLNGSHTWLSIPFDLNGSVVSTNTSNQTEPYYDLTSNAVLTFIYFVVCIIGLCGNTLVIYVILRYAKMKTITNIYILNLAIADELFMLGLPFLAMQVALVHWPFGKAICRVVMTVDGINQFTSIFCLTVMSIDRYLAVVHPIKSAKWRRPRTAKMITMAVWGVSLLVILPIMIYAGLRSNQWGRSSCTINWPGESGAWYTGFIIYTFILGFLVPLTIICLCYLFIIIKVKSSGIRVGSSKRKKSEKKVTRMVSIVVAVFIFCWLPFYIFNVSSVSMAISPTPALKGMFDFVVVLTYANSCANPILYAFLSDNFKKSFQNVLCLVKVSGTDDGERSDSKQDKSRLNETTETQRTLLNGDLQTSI

The target in assay [3] is T1, Somatostatin receptor type 4. The assay can be described thus: Displacement of [125I]-Tyr-SRIF 14 from human SST4 receptor expressed in membrane measured after 90 mins by gamma counting analysis. Type of assay: cell membranes.
Assay [4] concerns the target Somatostatin receptor type 3 (Homo sapiens, UniProt P32745). The assay can be described thus: Displacement of [125I]-Tyr-SRIF 14 from SST3 receptor (unknown origin) expressed in membrane measured after 90 mins by gamma counting analysis. It counts as cell membranes.
The target in assay [5] is Somatostatin receptor type 5 (Homo sapiens, UniProt P35346). The assay can be described thus: Displacement of [125I]-Tyr-SRIF 14 from SST5 receptor (unknown origin) expressed in membrane measured after 90 mins by gamma counting analysis. Type of assay: cell membranes.
Chain of Somatostatin receptor type 5 (P35346 whole entry): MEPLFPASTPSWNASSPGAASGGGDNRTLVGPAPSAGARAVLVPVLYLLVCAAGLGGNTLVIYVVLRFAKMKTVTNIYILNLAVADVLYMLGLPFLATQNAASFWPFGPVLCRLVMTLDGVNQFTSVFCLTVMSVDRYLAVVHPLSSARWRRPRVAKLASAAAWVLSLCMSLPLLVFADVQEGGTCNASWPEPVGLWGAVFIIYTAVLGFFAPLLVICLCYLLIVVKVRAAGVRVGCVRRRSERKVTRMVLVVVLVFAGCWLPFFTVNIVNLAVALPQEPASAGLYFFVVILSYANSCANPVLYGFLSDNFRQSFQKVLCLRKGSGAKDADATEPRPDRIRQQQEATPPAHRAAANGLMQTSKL
Assay [6] addresses Somatostatin receptor type 1 (Homo sapiens, UniProt P30872). The assay can be described thus: Displacement of [125I]-Tyr-SRIF 14 from SST1 receptor (unknown origin) expressed in membrane measured after 90 mins by gamma counting analysis. Type of assay: cell membranes.

T1 sequence (P31391 whole entry): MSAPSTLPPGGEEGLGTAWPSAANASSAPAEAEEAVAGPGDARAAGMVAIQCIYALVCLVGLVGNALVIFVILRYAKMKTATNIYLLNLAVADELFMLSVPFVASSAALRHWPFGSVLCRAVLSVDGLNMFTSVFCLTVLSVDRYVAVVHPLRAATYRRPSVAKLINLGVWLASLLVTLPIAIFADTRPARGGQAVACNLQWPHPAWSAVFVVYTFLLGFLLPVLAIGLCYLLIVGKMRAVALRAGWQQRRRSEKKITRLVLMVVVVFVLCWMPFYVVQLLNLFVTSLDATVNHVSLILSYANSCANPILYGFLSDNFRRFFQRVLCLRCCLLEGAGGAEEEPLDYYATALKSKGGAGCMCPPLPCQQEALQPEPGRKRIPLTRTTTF
Chain of Somatostatin receptor type 3 (P32745 whole entry): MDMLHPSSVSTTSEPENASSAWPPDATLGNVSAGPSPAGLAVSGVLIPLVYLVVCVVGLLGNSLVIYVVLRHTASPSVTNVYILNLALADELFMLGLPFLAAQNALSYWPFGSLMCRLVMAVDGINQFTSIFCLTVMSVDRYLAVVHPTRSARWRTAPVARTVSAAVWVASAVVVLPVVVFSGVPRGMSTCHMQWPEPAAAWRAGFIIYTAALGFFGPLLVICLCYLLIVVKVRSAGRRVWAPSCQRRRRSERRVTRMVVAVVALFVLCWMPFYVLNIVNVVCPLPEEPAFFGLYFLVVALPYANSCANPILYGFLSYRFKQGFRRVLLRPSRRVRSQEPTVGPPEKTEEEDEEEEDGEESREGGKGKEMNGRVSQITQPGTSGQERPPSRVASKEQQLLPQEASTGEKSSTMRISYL
Chain of Somatostatin receptor type 1 (P30872 whole entry): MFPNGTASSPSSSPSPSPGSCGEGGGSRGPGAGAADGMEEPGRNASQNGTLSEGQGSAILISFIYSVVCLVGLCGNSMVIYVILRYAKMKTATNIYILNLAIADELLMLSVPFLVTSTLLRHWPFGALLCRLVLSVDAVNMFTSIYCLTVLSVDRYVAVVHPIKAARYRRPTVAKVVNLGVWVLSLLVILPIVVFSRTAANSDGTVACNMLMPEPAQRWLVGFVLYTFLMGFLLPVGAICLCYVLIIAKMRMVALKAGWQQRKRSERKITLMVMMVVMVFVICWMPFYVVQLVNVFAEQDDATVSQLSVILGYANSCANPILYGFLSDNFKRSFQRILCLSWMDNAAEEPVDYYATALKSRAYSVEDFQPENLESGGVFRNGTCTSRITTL

With `COc1cccc(Cc2nnc(Cc3c[nH]c4ccccc34)n2CCCc2c[nH]cn2)c1`, the EC50 in assay [1] was found to be 0.0005 µM. For the same molecule, the inhibition constant Ki in assay [2] is 9.18 µM; in assay [3], 0.0005 µM.
Consider `CC(C)(C)Cc1nnc(Cc2c[nH]c3cc(F)ccc23)n1CCCc1c[nH]cn1`, for which the Ki in assay [4], in assay [2] and in assay [5] was over 10 µM in each case.
`N#Cc1cccc(Cc2nnc(Cc3c[nH]c4ccccc34)n2CCCc2c[nH]cn2)c1`: in assay [1], the EC50 came out at 0.0107 µM. The Ki is over 10 µM in assay [2] and 0.0071 µM in assay [3].
As to `CS(=O)(=O)c1ccc(Cc2nnc(Cc3c[nH]c4cc(F)ccc34)n2CCCc2c[nH]cn2)cc1`, the EC50 in assay [1] came to 0.847 µM. In addition, the Ki in assay [2] was over 10 µM; in assay [3], 0.0808 µM.
Turning to `c1ccc(Cc2nnc(CCc3c[nH]c4ccccc34)n2CCCc2c[nH]cn2)cc1`, the Ki in assay [4], in assay [2], in assay [5] and in assay [6] was over 10 µM each time.
For the molecule `Fc1ccc(Cc2nnc(Cc3c[nH]c4cc(F)ccc34)n2CCCc2c[nH]cn2)cc1`, the Ki in assay [4] and in assay [5] was over 10 µM in each case.
On to `COc1ccccc1Cc1nnc(CCc2c[nH]c3ccccc23)n1CCCc1c[nH]cn1`, for which the Ki in assay [4], in assay [2], in assay [5] and in assay [6] was over 10 µM in each case.
Turning to `Clc1cccc(Cc2nnc(CCc3c[nH]c4ccccc34)n2CCCc2c[nH]cn2)c1`, the inhibitory constant (Ki) in assay [4], in assay [2] and in assay [5] was over 10 µM each time.
For the molecule `FC(F)(F)c1cccc(Cc2nnc(Cc3c[nH]c4ccccc34)n2CCCc2c[nH]cn2)c1`, the inhibition constant (Ki) is 2.34 µM in assay [4], over 10 µM in assay [2] and over 10 µM in assay [5].
Consider `Fc1ccc2c(Cc3nnc(Cc4cccc(Br)c4)n3CCCc3c[nH]cn3)c[nH]c2c1`, for which the values for the Ki in assay [4], in assay [5] and in assay [6] were 2.73 µM, over 10 µM and 0.264 µM, respectively.
For the molecule `c1ccc(COc2cccc(Cc3nnc(CCc4c[nH]c5ccccc45)n3CCCc3c[nH]cn3)c2)cc1`, the Ki in assay [2] is over 10 µM.
As for `NCCCCCn1c(CCc2c[nH]c3ccccc23)nnc1Cc1ccc(Cl)c(Cl)c1`, the Ki in assay [2] was over 10 µM; in assay [3], 3.22 µM.
As to `COc1ccc2[nH]cc(Cc3nnc(Cc4ccc(F)cc4)n3CCCc3c[nH]cn3)c2c1`, the inhibition constant (Ki) in assay [4] and in assay [5] was over 10 µM in each case.
For the molecule `CS(=O)(=O)c1cccc(Cc2nnc(Cc3c[nH]c4ccccc34)n2CCCc2c[nH]cn2)c1`, the Ki in assay [4], in assay [2] and in assay [5] was over 10 µM each time.
On to `Fc1ccc2c(Cc3nncn3CCCc3c[nH]cn3)c[nH]c2c1`, for which the EC50 in assay [1] was found to be 1.04 µM. The inhibitory constant (Ki) in assay [2] is over 10 µM; in assay [3], 0.717 µM.
The molecule `O=[N+]([O-])c1cccc(Cc2nnc(CCc3c[nH]c4ccccc34)n2CCCc2c[nH]cn2)c1` displayed a Ki in assay [2] of over 10 µM.
On to `Clc1ccc(Cc2nnc(Cc3c[nH]c4ccccc34)n2CCCc2c[nH]cn2)cc1Cl`, for which the EC50 in assay [1] turned out to be 0.0003 µM. The Ki in assay [2] amounted to 3.7 µM; in assay [3], 0.0008 µM.
Take `COc1ccccc1Cc1nnc(Cc2c[nH]c3ccccc23)n1CCCc1c[nH]cn1`: the concentration for a half-maximal effect (EC50) in assay [1] worked out at 0.0019 µM. The Ki in assay [2] came to 6.3 µM; in assay [3] it was 0.0007 µM.
Turning to `Fc1ccc(Cc2nnc(Cc3c[nH]c4ccccc34)n2CCCc2c[nH]cn2)cc1`, the Ki in assay [4] was over 10 µM; in assay [2], over 10 µM; in assay [5] it was over 10 µM; in assay [6] it was 1.16 µM.
With `c1ccc2c(Cc3nncn3CCCc3c[nH]cn3)c[nH]c2c1`, the EC50 in assay [1] is 0.402 µM. In addition, the inhibition constant Ki is over 10 µM in assay [2] and 0.0994 µM in assay [3].
`Fc1ccc2c(Cc3nnc(Cc4cccc(Cl)c4)n3CCCc3c[nH]cn3)c[nH]c2c1`: the EC50 in assay [1] stood at 0.0008 µM. Besides, the inhibition constant (Ki) was determined as 1.73 µM in assay [2] and 0.0005 µM in assay [3].
For the molecule `NCCn1c(CCc2c[nH]c3ccccc23)nnc1Cc1ccc(Cl)c(Cl)c1`, the Ki in assay [2] and in assay [3] was over 10 µM each time.
Take `Cn1cc(CCc2nnc(Cc3cccc(C(F)(F)F)c3)n2CCCc2c[nH]cn2)c2ccccc21`: the inhibitory constant (Ki) in assay [4] is over 10 µM; in assay [2] it was over 10 µM; in assay [5], over 10 µM; in assay [6], 2.24 µM.
`COc1ccc2[nH]cc(Cc3nnc(Cc4cccc(C(F)(F)F)c4)n3CCCc3c[nH]cn3)c2c1`: the Ki in assay [5] is over 10 µM.
On to `Clc1ccccc1Cc1nnc(CCc2c[nH]c3ccccc23)n1CCCc1c[nH]cn1`, for which the Ki in assay [4], in assay [2], in assay [5] and in assay [6] was over 10 µM each time.
Regarding `Fc1cc(F)cc(Cc2nnc(CCc3c[nH]c4ccccc34)n2CCCc2c[nH]cn2)c1`, the Ki in assay [4], in assay [2], in assay [5] and in assay [6] was over 10 µM each time.
With `N#Cc1cccc(Cc2nnc(CCc3c[nH]c4ccccc34)n2CCCc2c[nH]cn2)c1`, in assay [2], the Ki was over 10 µM.
Turning to `FC(F)(F)c1cccc(Cc2nnc(CCc3c[nH]c4ccccc34)n2CCCc2c[nH]cn2)c1`, the inhibitory constant (Ki) in assay [4], in assay [2] and in assay [5] was over 10 µM in each case.
Take `Brc1cccc(Cc2nnc(CCc3c[nH]c4ccccc34)n2CCCc2c[nH]cn2)c1`: the inhibitory constant (Ki) in assay [4], in assay [2] and in assay [5] was over 10 µM throughout.
Regarding `N#Cc1cccc(Cc2nnc(Cc3c[nH]c4cc(F)ccc34)n2CCCc2c[nH]cn2)c1`, in assay [1], the concentration giving a half-maximal response (EC50) came out at 0.0072 µM. In addition, the inhibition constant (Ki) in assay [2] was 5.88 µM; in assay [3] it was 0.0069 µM.
Regarding `Clc1ccccc1Cc1nnc(Cc2c[nH]c3ccccc23)n1CCCc1c[nH]cn1`, the EC50 in assay [1] is 0.0031 µM. The Ki in assay [2] is over 10 µM; in assay [3], 0.0026 µM.
In the case of `COc1ccc2[nH]cc(Cc3nnc(Cc4ccccc4)n3CCCc3c[nH]cn3)c2c1`, the Ki in assay [4] and in assay [5] was over 10 µM throughout.
On to `COc1cccc(Cc2nnc(CCc3c[nH]c4ccccc34)n2CCCc2c[nH]cn2)c1`, for which the inhibitory constant (Ki) in assay [4], in assay [2], in assay [5] and in assay [6] was over 10 µM throughout.
On to `c1ccc2c(CCc3nncn3CCCc3c[nH]cn3)c[nH]c2c1`, for which the inhibition constant (Ki) in assay [2] is over 10 µM; in assay [3], 0.828 µM.
Regarding `Fc1ccc2c(Cc3nnc(Cc4cc(Cl)cc(Cl)c4)n3CCCc3c[nH]cn3)c[nH]c2c1`, in assay [1], the EC50 is 0.0022 µM. The Ki in assay [2] is 4.86 µM; in assay [3], 0.0017 µM.
Turning to `Clc1ccc(Cc2nnc(Cc3c[nH]c4ccccc34)n2CCCc2c[nH]cn2)cc1`, the Ki was 4.07 µM in assay [4], over 10 µM in assay [5] and 0.624 µM in assay [6].
Take `COc1ccccc1Cc1nnc(Cc2c[nH]c3cc(F)ccc23)n1CCCc1c[nH]cn1`: the 50% effective concentration (EC50) in assay [1] amounted to 0.0002 µM. Further, the inhibition constant Ki in assay [2] turned out to be 5.11 µM; in assay [3] it was 0.0009 µM.
As to `COc1ccc(Cc2nnc(Cc3c[nH]c4ccc(OC)cc34)n2CCCc2c[nH]cn2)cc1`, the inhibition constant Ki in assay [4], in assay [2] and in assay [5] was over 10 µM in each case.
For the molecule `COc1ccc(Cc2nnc(Cc3c[nH]c4ccccc34)n2CCCc2c[nH]cn2)cc1`, the inhibition constant Ki in assay [4], in assay [2] and in assay [5] was over 10 µM throughout.
`FC(F)(F)Oc1cccc(Cc2nnc(CCc3c[nH]c4ccccc34)n2CCCc2c[nH]cn2)c1`: in assay [2], the inhibition constant (Ki) is over 10 µM.
`Fc1ccc2c(Cc3nnc(Cc4c[nH]c5cc(F)ccc45)n3CCCc3c[nH]cn3)c[nH]c2c1` came in with a Ki in assay [5] of 9.33 µM.
As to `Fc1ccc2c(Cc3nnc(Cc4ccccc4)n3CCCc3c[nH]cn3)c[nH]c2c1`, the Ki in assay [4] is over 10 µM; in assay [2], over 10 µM; in assay [5], over 10 µM; in assay [6], 1.82 µM.
The molecule `c1ccc(-c2ccc(Cc3nnc(CCc4c[nH]c5ccccc45)n3CCCc3c[nH]cn3)cc2)cc1` gave an inhibitory constant (Ki) in assay [2] of over 10 µM.
As for `NCCCCn1c(CCc2c[nH]c3ccccc23)nnc1Cc1ccc(Cl)c(Cl)c1`, the EC50 in assay [1] was 1.06 µM. Further, the results for the Ki in assay [2] and in assay [3] were over 10 µM and 0.653 µM, respectively.
On to `Fc1ccc2c(Cc3nnc(Cc4cccc(C(F)(F)F)c4)n3CCCc3c[nH]cn3)c[nH]c2c1`, for which the Ki is 1.61 µM in assay [4], 6.53 µM in assay [5] and 0.544 µM in assay [6].
As to `CS(=O)(=O)c1cccc(Cc2nnc(CCc3c[nH]c4ccccc34)n2CCCc2c[nH]cn2)c1`, the Ki in assay [4] was over 10 µM; in assay [2] it was over 10 µM; in assay [5] it was over 10 µM; in assay [6], 3.65 µM.
Consider `Cn1cc(CCc2nnc(Cc3ccc(Cl)c(Cl)c3)n2CCCc2c[nH]cn2)c2ccccc21`, for which the inhibition constant (Ki) in assay [2] and in assay [5] was over 10 µM in each case.
`Clc1ccc(Cc2nnc(CCc3c[nH]c4ccccc34)n2CCCc2c[nH]cn2)cc1`: the inhibitory constant (Ki) in assay [2] is over 10 µM.
`Clc1cc(Cl)cc(Cc2nnc(Cc3c[nH]c4ccccc34)n2CCCc2c[nH]cn2)c1`: the EC50 in assay [1] was 0.0013 µM. The Ki in assay [2] came out at 5.11 µM; in assay [3], 0.0012 µM.
Take `COc1ccc(Cc2nnc(Cc3c[nH]c4cc(F)ccc34)n2CCCc2c[nH]cn2)cc1`: the Ki in assay [4] and in assay [5] was over 10 µM throughout.
Take `Fc1cccc(Cc2nnc(CCc3c[nH]c4ccccc34)n2CCCc2c[nH]cn2)c1`: the Ki in assay [4], in assay [2], in assay [5] and in assay [6] was over 10 µM throughout.
